Assay results published in ChEMBL document CHEMBL4145657 (J Med Chem, 2018).
Calls of active or inactive are those of the source. The rule behind the calls is not given here.

How the values were obtained:
[1] = target: Kappa-type opioid receptor (Homo sapiens) (UniProt P41145); assay: Agonist activity at human kappa opioid receptor expressed in CHO cell membranes at 10 uM incubated for 60 mins by [35S]GTPgammaS binding assay; format: functional
Outline: (§1)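 CHO cell membranes expressing human κ (20 µg), µ (10 µg) or δ (7 µg) opioid receptor. Test compound at 10 µM final, with 10 µM GDP and 0.1 nM [35S]GTPγS in HEPES pH 7.4 buffer containing NaCl, MgCl2, EDTA, DTT and BSA. Incubated 60 min at 22 °C with shaking, then filtered and counted. Nonspecific binding defined with 10 µM unlabeled GTPγS.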

[2] = target: Mu-type opioid receptor (Homo sapiens) (UniProt P35372); assay: Agonist activity at human mu opioid receptor expressed in CHO cell membranes at 10 uM incubated for 60 mins by [35S]GTPgammaS binding assay; format: functional; outline: as §1
[3] = target: Delta-type opioid receptor (Homo sapiens) (UniProt P41143); assay: Agonist activity at human delta opioid receptor expressed in CHO cell membranes at 10 uM incubated for 60 mins by [35S]GTPgammaS binding assay; format: functional; outline: as §1
[4] = Clearance in Sprague-Dawley rat plasma at 5 mg/kg, sc measured after 1 to 168 hrs post dose by LC/MS-MS method; format: ADME, organism-based
Outline: (§2)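 Male Sprague Dawley rats, 10 weeks old, single subcutaneous 5 mg/kg dose at 1 mL/kg. Three rats per timepoint were killed by CO2 at 1, 4, 24, 72 and 168 h. Cardiac blood went into K3EDTA and was spun to plasma. Brains were homogenized 1:5 in 50:50 ethanol:water. Methanol precipitation used buspirone as internal standard. Analysis was by LC/MS-MS on C8 reverse phase. Parameters were taken from the apparent terminal elimination phase.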

[5] = target: Delta-type opioid receptor (Homo sapiens) (UniProt P41143); details: CHO
[6] = Half life in Sprague-Dawley rat plasma at 5 mg/kg, sc measured after 1 to 168 hrs post dose by LC/MS-MS method; format: ADME, organism-based; details: in vivo
Outline: as §2, with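 “mL/kg.” for “mL/kg. Three rats per timepoint were killed by CO2 at 1, 4, 24, 72 and 168 h.”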

[7] = rat, in vivo, sc, 5 mg/kg
[8] = target: Mu-type opioid receptor (Homo sapiens) (UniProt P35372); details: CHO

Delta-type opioid receptor (Homo sapiens), sequence (P41143 whole entry): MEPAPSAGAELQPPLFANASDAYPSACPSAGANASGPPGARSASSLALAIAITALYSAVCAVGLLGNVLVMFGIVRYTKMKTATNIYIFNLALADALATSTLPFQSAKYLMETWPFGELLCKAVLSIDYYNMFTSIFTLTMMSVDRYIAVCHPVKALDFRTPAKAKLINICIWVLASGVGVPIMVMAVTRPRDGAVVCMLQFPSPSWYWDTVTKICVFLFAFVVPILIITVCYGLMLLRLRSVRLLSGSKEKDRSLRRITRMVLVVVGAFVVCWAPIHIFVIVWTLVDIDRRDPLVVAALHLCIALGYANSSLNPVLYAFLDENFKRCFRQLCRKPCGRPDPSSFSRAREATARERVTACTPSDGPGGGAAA
Kappa-type opioid receptor (Homo sapiens), sequence (P41145 whole entry): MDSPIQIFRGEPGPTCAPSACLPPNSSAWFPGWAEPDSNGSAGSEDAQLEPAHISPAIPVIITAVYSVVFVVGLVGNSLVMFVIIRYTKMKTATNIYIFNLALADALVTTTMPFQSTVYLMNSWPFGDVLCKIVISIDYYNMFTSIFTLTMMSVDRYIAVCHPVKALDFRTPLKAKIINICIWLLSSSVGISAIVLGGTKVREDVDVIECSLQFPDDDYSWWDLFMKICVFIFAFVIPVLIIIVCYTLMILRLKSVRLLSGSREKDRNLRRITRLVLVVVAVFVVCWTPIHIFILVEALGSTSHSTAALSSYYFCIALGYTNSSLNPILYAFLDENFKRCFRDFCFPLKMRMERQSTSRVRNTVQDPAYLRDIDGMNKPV
Mu-type opioid receptor (Homo sapiens), sequence (P35372 whole entry): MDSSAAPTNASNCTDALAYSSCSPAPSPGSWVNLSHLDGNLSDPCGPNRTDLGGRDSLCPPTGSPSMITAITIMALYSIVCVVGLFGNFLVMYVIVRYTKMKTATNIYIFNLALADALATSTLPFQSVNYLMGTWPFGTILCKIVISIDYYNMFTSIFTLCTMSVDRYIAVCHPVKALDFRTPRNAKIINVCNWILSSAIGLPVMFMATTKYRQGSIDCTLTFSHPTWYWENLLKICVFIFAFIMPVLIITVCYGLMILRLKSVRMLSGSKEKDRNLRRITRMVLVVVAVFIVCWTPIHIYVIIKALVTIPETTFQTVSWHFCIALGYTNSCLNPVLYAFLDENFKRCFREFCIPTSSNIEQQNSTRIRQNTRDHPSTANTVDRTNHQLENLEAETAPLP

SMILES | Activity [1] | Activity [2] | Activity [3] | Ke [5] [nM] | CL/F [4] [mL/min/kg] | t1/2 [6] [h] | Tmax [7] [h] | Ke [8] [nM]
CC(C)[C@@H](CC1CCCCC1)NC(=O)[C@H]1Cc2ccc(C(N)=O)cc2CN1 | inactive | inactive | inactive |  | 71.2 |  |  | 
O=C(NCCC1CCCCC1)[C@H]1Cc2ccc(O)cc2CN1 | inactive | inactive | inactive |  |  |  |  | 
CC(C)[C@@H](CN1CC[C@@](C)(c2cccc(O)c2)[C@@H](C)C1)NC(=O)[C@H]1Cc2ccc(O)cc2CN1 [JDTIC] |  |  |  |  |  | 28.4 |  | 
CC1CCC(C[C@@H](NC(=O)[C@H]2Cc3ccc(O)cc3CN2)C(C)C)CC1 (some centres undefined) | inactive | inactive | inactive |  |  |  |  | 
CC(C)[C@@H](CC1CCCCC1)NC(=O)[C@H]1Cc2ccc(O)cc2CN1 | inactive | inactive | inactive |  | 98.6 | 34.2 | 1 | 
O=C(N[C@H](CC1CCCCC1)c1ccccc1)[C@H]1Cc2ccc(O)cc2CN1 | inactive | inactive | inactive |  |  |  |  | 
CC(C)[C@@H](CC1CCCC1)NC(=O)[C@@]1(C)Cc2ccc(O)cc2CN1 | inactive | inactive | inactive |  |  |  |  | 
CC(C)[C@@H](CC1CCCC1)NC(=O)[C@H]1Cc2ccc(O)cc2CN1 | inactive | inactive | inactive | 1570 | 130 | 32.1 |  | 344

Further lines, with some results ahead:

Activity [1] | Activity [2] | Activity [3] | Ke [5] [nM] | SMILES | CL/F [4] [mL/min/kg] | t1/2 [6] [h] | Tmax [7] [h] | Ke [8] [nM]
inactive | inactive | inactive |  | CC(C)[C@@H](CC1CCCCC1)NC(=O)[C@H]1Cc2ccc(F)cc2CN1 |  |  |  | 
inactive | inactive | inactive |  | CC(C)[C@@H](CC1CCCCCC1)NC(=O)[C@H]1Cc2ccc(O)cc2CN1 |  |  |  | 
inactive | inactive | inactive |  | CC(C)[C@@H](CC1CCCCC1)NC(=O)[C@H]1Cc2ccccc2CN1 |  |  |  | 
inactive | inactive | inactive |  | O=C(N[C@H](CC1CCCC1)C1CC1)[C@H]1Cc2ccc(O)cc2CN1 |  |  |  | 
inactive | inactive | inactive | > 3000 | CC(C)[C@H](CC1CCCCC1)NC(=O)[C@@H]1Cc2ccc(O)cc2CN1 |  |  |  | 
inactive | inactive | inactive | > 3000 | CC(C)[C@@H](CC1CCCCC1)NC(=O)[C@@H]1Cc2ccc(O)cc2CN1 |  |  |  | 
inactive | inactive | inactive |  | COc1ccc2c(c1)CN[C@@H](C(=O)N[C@H](CC1CCCCC1)C(C)C)C2 |  |  |  | 
inactive | inactive | inactive |  | O=C(N[C@H](CC1CCCCC1)C1CC1)[C@H]1Cc2ccc(O)cc2CN1 |  |  |  | 
inactive | inactive | inactive | > 3000 | CC(C)[C@H](CC1CCCCC1)NC(=O)[C@H]1Cc2ccc(O)cc2CN1 |  |  |  | 
inactive | inactive | inactive |  | CC(C)[C@@H](CC1CCCCC1)NC(=O)[C@H]1Cc2ccc(O)cc2CN1C |  |  |  | 
inactive | inactive | inactive |  | CC(C)[C@@H](CC1CCCC1)NC(=O)[C@H]1Cc2ccc(C(N)=O)cc2CN1 |  |  |  | 
inactive | inactive | inactive |  | CC(C)[C@@H](CC1CCC1)NC(=O)[C@H]1Cc2ccc(O)cc2CN1 |  |  |  | 
